According to ChEMBL document CHEMBL1152392, “Discovery and optimization of a novel Neuromedin B receptor antagonist” (Bioorg Med Chem Lett, 2009):
pIC50: −log10 of the molar value.

Key:
[1] = biological target: T1, Neuromedin-B receptor (Homo sapiens, UniProt P28336); experiment: Displacement of [125I]-(D-Tyr0)NMB from human neuromedin B receptor transfected in HEK293 cells; format: cell-based
Outline: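 Whole-cell competition binding used 1 × 10⁶ HEK293 cells stably transfected with hNMBR, with 150 pM ¹²⁵I-[D-Tyr0]NMB (2200 Ci/mmol), in DMEM for 1 h at room temperature. Bound ligand was separated by filtration and total bound counts were measured. Day-to-day standard error was <30%; well-to-well variability was <10%.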

[2] = biological target: Gastrin-releasing peptide receptor (Homo sapiens, UniProt P30550); experiment: Inhibition gastrin-releasing peptide receptor
Chain of Gastrin-releasing peptide receptor (P30550 whole entry): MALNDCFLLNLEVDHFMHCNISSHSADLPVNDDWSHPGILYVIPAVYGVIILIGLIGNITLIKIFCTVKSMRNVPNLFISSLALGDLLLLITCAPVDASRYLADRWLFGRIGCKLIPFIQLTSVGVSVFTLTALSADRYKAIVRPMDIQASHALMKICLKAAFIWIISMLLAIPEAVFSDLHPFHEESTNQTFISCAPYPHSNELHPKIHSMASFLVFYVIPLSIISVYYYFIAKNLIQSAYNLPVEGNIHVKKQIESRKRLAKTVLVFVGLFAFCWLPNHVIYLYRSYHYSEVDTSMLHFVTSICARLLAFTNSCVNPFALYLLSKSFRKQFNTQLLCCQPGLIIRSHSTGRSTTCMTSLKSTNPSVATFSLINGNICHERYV

[3] = biological target: T1, Neuromedin-B receptor; experiment: Antagonist activity at human neuromedin B receptor transfected in HEK293 cells assessed as inhibition of 1 nM neuromedin B-induced myo-[3H]inositol phosphate accumulation after 60 mins by scintillation proximity assay; format: functional, cell-based
Outline: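 hNMBR-transfected HEK293 cells (2.5 × 10⁴ per well) were labelled overnight at 37 °C with myo-[³H]inositol in inositol-free DMEM with 25 mM Hepes and 10% dialyzed FBS. Compounds were added in inositol-free DMEM with 0.3% BSA and 10 mM LiCl for 60 min at 37 °C. Cells were lysed in 20 mM formic acid (2 h, 4 °C), and inositol phosphates were captured on RNA-binding SPA beads for 30 min.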

[4] = test system: HeLa; experiment: Cytotoxicity against human HeLa cells up to 30 uM after 72 hrs by alamar blue assay; format: cell-based
Outline: (§1)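 HeLa cells were seeded at 5k per well. Compounds were tested as a 9-point threefold dilution series, with triplicate readings at 0 and 72 h. At each time point Alamar Blue was added for 3 h at 37 °C and fluorescence was read. Relative growth was compared to a DMSO control well for each compound.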

[5] = test system: HeLa; experiment: Cytotoxicity against human HeLa cells after 72 hrs by alamar blue assay; format: cell-based; outline: as §1
[6] = test system: HEK293; experiment: Cytotoxicity against HEK293 cells up to 30 uM after 72 hrs by alamar blue assay; format: cell-based; settings: human, hek293, 72 h

T1 sequence (P28336 whole entry): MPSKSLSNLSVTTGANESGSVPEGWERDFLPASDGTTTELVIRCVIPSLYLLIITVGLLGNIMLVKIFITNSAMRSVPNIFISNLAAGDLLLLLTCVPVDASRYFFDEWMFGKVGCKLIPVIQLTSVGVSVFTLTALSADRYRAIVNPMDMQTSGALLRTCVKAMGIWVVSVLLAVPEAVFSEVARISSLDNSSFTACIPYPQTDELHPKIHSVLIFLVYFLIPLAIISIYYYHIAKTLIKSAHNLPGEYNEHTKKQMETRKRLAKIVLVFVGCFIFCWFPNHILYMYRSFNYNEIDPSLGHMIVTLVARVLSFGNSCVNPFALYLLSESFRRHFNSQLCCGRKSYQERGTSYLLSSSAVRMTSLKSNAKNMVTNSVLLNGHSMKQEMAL

Compound	pIC50 [1]	other results
CCN1c2cc(C)ccc2NC2=C(C(=O)CC(C)(C)C2)C1c1c(F)cccc1Cl (configuration not stated)	6.74	–
Cc1ccc2c(c1)NC(c1ccccc1F)C1=C(CC(C)(C)CC1=O)N2 (configuration not stated)	5.89	–
Cc1ccc2c(c1)NC(c1c(F)cccc1F)C1=C(CC(C)(C)CC1=O)N2 (configuration not stated)	5.60	–
Cc1ccc2c(c1)NC(c1c(F)cccc1Cl)C1=C(CC(C)CC1=O)N2 (configuration not stated)	6.35	–
Cc1ccc2c(c1)NC(c1c(F)cccc1C(F)(F)F)C1=C(CC3(CCCC3)CC1=O)N2 (configuration not stated)	6.27	–
Cc1ccc2c(c1)NC(c1c(F)cccc1Cl)C1=C(CC(C)(C)CC1=O)N2C (configuration not stated)	5.00	–
Cc1ccc2c(c1)NC(c1c(F)cccc1Cl)C1=C(CC(c3ccc(N(C)C)cc3)CC1=O)N2 (configuration not stated)	5.27	–
Cc1ccc2c(c1)NC(c1c(F)cccc1Cl)C1=C(CC(C)(C)CC1=O)N2 (configuration not stated)	6.52	pIC50 [2]: < 5.00; pIC50 [3]: 5.26
CC1(C)CC(=O)C2=C(C1)Nc1ccc(OC(F)(F)F)cc1NC2c1c(F)cccc1Cl (configuration not stated)	5.89	–
COc1ccc(C2CC(=O)C3=C(C2)Nc2ccc(C)cc2NC3c2c(F)cccc2Cl)cc1 (configuration not stated)	5.70	–
CSc1ccccc1C1Nc2cc(C)ccc2NC2=C1C(=O)CC(C)(C)C2 (configuration not stated)	6.70	–
Cc1ccc2c(c1)NC(c1c(F)cccc1Cl)C1=C(CCCC1=O)N2 (configuration not stated)	5.85	–
Cc1ccc2c(c1)NC(c1ccccc1SC(F)(F)F)C1=C(CC3(CCCC3)CC1=O)N2 (configuration not stated)	6.19	–
COc1ccc2c(c1)NC(c1c(F)cccc1Cl)C1=C(CC(C)(C)CC1=O)N2 (configuration not stated)	5.66	–
CC1(C)CC(=O)C2=C(C1)Nc1ccc(O)cc1NC2c1c(F)cccc1Cl (configuration not stated)	5.00	–
COc1ccccc1C1Nc2cc(C)ccc2NC2=C1C(=O)CC(C)(C)C2 (configuration not stated)	5.96	–
CCCCN1c2cc(C)ccc2NC2=C(C(=O)CC(C)(C)C2)C1c1c(F)cccc1Cl (configuration not stated)	6.82	–
CSc1ccccc1C1Nc2cc(C)ccc2NC2=C1C(=O)CC1(CCCC1)C2 (configuration not stated)	6.60	–

Compound	pIC50 [1]	other results
Cc1ccc2c(c1)NC(c1ccccc1)C1=C(CC(C)(C)CC1=O)N2 (configuration not stated)	5.16	–
Cc1ccc2c(c1)NC(c1ccccc1[N+](=O)[O-])C1=C(CC(C)(C)CC1=O)N2 (configuration not stated)	6.26	–
Cc1ccc2c(c1)NC(c1c(F)cccc1Cl)C1=C(CC3(CCCC3)CC1=O)N2 (configuration not stated)	6.55	–
CC1(C)CC(=O)C2=C(C1)Nc1ccc(C#N)cc1NC2c1c(F)cccc1Cl (configuration not stated)	5.89	–
Cc1ccc2c(c1)NC(c1c(F)cccc1Cl)C1=C(CC(c3ccco3)CC1=O)N2 (configuration not stated)	5.52	–
Cc1ccc2c(c1)NC(c1ccccc1Cl)C1=C(CC3(CCCC3)CC1=O)N2 (configuration not stated)	6.62	–
CC1(C)CC(=O)C2=C(C1)Nc1ccc(C(N)=O)cc1NC2c1c(F)cccc1Cl (configuration not stated)	5.00	–
Cc1ccc2c(c1)NC(c1ccccc1C(F)(F)F)C1=C(CC(C)(C)CC1=O)N2 (configuration not stated)	6.60	–
Cc1ccc2c(c1)NC(c1c(F)cccc1Cl)C1=C(CCC1=O)N2 (configuration not stated)	5.00	–
Cc1ccc2c(c1)N(C)C(c1c(F)cccc1Cl)C1=C(CC(C)(C)CC1=O)N2 (configuration not stated)	6.77	–
CC1(C)CC(=O)C2=C(C1)Nc1ccc(C(=O)O)cc1NC2c1c(F)cccc1Cl (configuration not stated)	5.00	–
Cc1ccc2c(c1)NC(c1c(F)cccc1Cl)C1=C(CC(C(C)C)CC1=O)N2 (configuration not stated)	6.09	–
Cc1ccc2c(c1)NC(c1ccccc1Cl)C1=C(CC(C)(C)CC1=O)N2 (configuration not stated)	6.55	–
CC1(C)CC(=O)C2=C(C1)Nc1ccc(Cl)cc1NC2c1c(F)cccc1Cl (configuration not stated)	6.07	–
CC1(C)CC(=O)C2=C(C1)Nc1ccc(C(F)(F)F)cc1NC2c1c(F)cccc1Cl (configuration not stated)	6.43	–
Cc1ccc2c(c1)NC(c1ccccc1C(F)(F)F)C1=C(CC3(CCCC3)CC1=O)N2 (single isomer, unassigned; (+))	7.52	Activity [4]: Non-toxic; pIC50 [5]: < 4.30; pIC50 [3]: 6.24; Activity [6]: Non-toxic
Cc1ccc2c(c1)NC(c1ccccc1C(F)(F)F)C1=C(CC3(CCCC3)CC1=O)N2 (single isomer, unassigned; (-))	< 5.00	–
Cc1ccc2c(c1)NC(c1ccccc1C(F)(F)F)C1=C(CC3(CCCC3)CC1=O)N2 (stereo in doubt; 30)	7.02	–
